Laboratory results taken from PubChem BioAssay AID2648 (Johns Hopkins Ion Channel Center, 2010).
The campaign covered roughly 310,000 compounds. About 1,100 (0.35%) were called active.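 How the source made its calls: active means fluorescence ratio B-score, a plate-corrected score, at least three library SD, with initial intensity B-score within 5 SD; inactive means the rest.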 Many of the other results were omitted from the sample, so actives are more common in it than they were.

biological target: Potassium voltage-gated channel subfamily KQT member 1 (Homo sapiens) (UniProt P51787); assay: potentiators or activators of KCNQ1 channel, primary screen, cell-based, thallium flux, high-throughput (AID 2648); conditions: CHO-K1 KCNQ1, thallium flux FluxOR fluorescence, at 10 µM; hits give high values
Sequence (P51787 whole entry, looked up): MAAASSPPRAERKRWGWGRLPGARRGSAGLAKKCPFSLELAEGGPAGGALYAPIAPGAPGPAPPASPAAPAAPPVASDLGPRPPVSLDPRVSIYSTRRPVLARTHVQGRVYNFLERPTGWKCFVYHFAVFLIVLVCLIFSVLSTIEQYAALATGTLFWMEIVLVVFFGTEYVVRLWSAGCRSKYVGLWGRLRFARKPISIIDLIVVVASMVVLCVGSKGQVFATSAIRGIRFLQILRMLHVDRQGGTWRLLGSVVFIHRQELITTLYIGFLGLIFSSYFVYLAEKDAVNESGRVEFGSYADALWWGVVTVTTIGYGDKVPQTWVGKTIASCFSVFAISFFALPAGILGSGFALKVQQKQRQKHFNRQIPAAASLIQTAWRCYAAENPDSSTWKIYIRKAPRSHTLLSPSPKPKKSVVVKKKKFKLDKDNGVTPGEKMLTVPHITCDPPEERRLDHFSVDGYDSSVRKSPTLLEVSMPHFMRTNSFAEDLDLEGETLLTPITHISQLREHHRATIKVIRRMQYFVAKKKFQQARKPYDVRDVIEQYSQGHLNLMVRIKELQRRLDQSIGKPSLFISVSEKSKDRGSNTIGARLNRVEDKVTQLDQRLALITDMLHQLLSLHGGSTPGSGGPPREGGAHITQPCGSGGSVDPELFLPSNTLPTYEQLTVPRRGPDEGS
Method in brief: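 Medium – assay buffer, equal DMSO in all wells · Material – CHO-K1 cell line with stable KCNQ1 potassium channel expression · Signal – kinetic FluxOR thallium fluorescence, 10-s 1-Hz baseline, 110-s post-stimulus read · Compound – single concentration per compound, DMSO matched to controls · Schedule – 37 °C overnight plating, 90-min dark dye load, 20-min compound pretreatment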

SMILES | B-score
Cc1ccc(OCC(=O)NCCCNC(=O)c2ccco2)cc1C | inactive
CCOC(=O)C1=C(C)Nc2sc(C(=O)c3ccc(Br)cc3)c(N)c2C1c1ccc(C(=O)OC)cc1 (stereo not drawn) | inactive
CCCCC(=O)Nc1ccc2c(c1)C(=O)NC2=O | inactive
O=C1CCCc2c1nc(-c1cccc(Cl)c1)n2O | inactive
CCn1c(O)c(N=NC2=NC(=O)CS2)c2cc(C)ccc21 | 11 (active)
Cc1ccc(OS(=O)(=O)c2ccc(-c3csc(C)n3)s2)c(C)c1 | inactive
CCOC(=O)c1c(NC(=O)C2(C)Cc3ccccc3C(=O)O2)sc2c1CCCC2 (stereo not drawn) | inactive
CC(=O)c1c(C)[nH]c(C(=O)OCC(=O)Nc2sc3c(c2C#N)CCCC3)c1C | inactive
CCOc1ccc(N(CC)S(=O)(=O)c2cccc3nsnc23)cc1 | inactive
COc1cccc2sc(NNC(=O)c3nc4ccccc4s3)nc12 | 28 (active)
Clc1cccc(N=C2NN=C(c3ccc4c(c3)OCCO4)CS2)c1 | inactive
CCC1(C)Cc2c(sc3nc4n(c(=O)c23)CCCS4)CO1 (stereo not drawn) | inactive
NNc1nc2c(Cl)cccc2s1 | inactive
O=C1c2ccccc2NC(c2ccc(-c3cccc(Cl)c3)o2)N1O (stereo not drawn) | 10 (active)
Cc1cccc(NC(=S)NCCN(C2CCCCC2)C2CCCC2)c1 | inactive
CC(C)Cc1nc(Nc2ccc(S(=O)(=O)N3CCCC3)cc2)c2nnn(Cc3ccccc3)c2n1 | inactive
OC(CNC1CCCC1)COc1ccc(F)cc1 (stereo not drawn) | inactive
O=C(Nc1ccccc1)c1cc2ccccc2[nH]1 | inactive
CCCCNC(=O)CN1C(=O)NC(Cc2ccccc2)(Cc2ccccc2)C1=O | inactive
Cc1ccc(O)c(NC(=O)COc2cc(C)ccc2C)c1 | inactive
CCCCNC(=O)C1CCCNC1=O (stereo not drawn) | inactive
CN(Cc1cccs1)C(=O)Cc1c[nH]c2ccccc12 | inactive

SMILES | B-score
CCNC(=S)Nc1ccc(OC(F)(F)F)cc1 | inactive
CCOC(=O)c1c(C)nn(-c2ncccc2NC(=O)CCC(=O)O)c1C | inactive
CC1(C)CC[C@]2(C(=O)O)CC[C@]3(C)C(=CCC4[C@@]5(C)CC[C@H](O)C(C)(C)C5[C@H](O)C[C@]43C)[C@@H]2C1 (stereo partly drawn) | 10 (active)
O=C(N/N=C/c1cccnc1)c1cc2ccccc2cc1O | inactive
CCOc1ccc(N=C2NC(=O)S/C2=C\c2ccc(O)cc2)cc1 | inactive
COC(=O)c1sccc1NC(=O)COc1ccc(Cl)cc1 | inactive
COc1ccc(C(=O)NC(=S)NNC(=O)c2c(-c3ccccc3)noc2C)cc1 | inactive
COc1ccc(OC)c(CCNC(=O)c2nn(C)c3c2CS(=O)(=O)c2ccccc2-3)c1 | inactive
CCN(CC)S(=O)(=O)c1ccc(NC(=O)c2cccnc2Cl)c(NC(=O)c2cccnc2Cl)c1 | 13 (active)
CC(=O)NS(=O)(=O)c1ccc(NC(=O)/C=C/c2ccccc2Cl)cc1 | inactive
CN(c1ccccn1)c1ncnc2[nH]ncc12 | inactive
CCOC(=O)CN(C(=O)COc1nc(-c2ccccc2)cc(C)c1C#N)c1ccc(F)cc1 | inactive
Cc1cc2occ(CC(=O)NNC(=O)c3ccccc3F)c2cc1C | inactive
S=c1ccc2ccccc2[nH]1 | inactive
CCOC(=O)c1c(NC(=S)Nc2ccccc2)sc2c1CCN(C)C2 | inactive
Clc1ccc(C[n+]2cc(-c3ccc(Cl)cc3)n3c2CCC3)cc1 | inactive
COCCNC(=O)CSc1nc2sccc2c(=O)n1-c1ccccc1 | inactive
CS(=O)(=O)c1sc(C(=O)NC(=S)Nc2ccc(OC(F)(F)F)cc2)c2c1C=CCC2 | 11 (active)
COc1cc2ccccc2cc1C(=O)N(CCN(C)C)c1nc2c(F)cccc2s1 | inactive
FC(F)(F)Oc1ccc(NC(=S)NCc2ccccc2)cc1 | inactive
CN1CCCN(C(=O)C2CCCCC2)CC1 | inactive
CCn1c(=S)[nH]c2sc3c(c2c1=O)CCCCC3 | 92 (active)

SMILES | B-score
CC(CC(=O)Nc1ccccc1)n1ccnc1 (stereo not drawn) | inactive
O=S(=O)(ON(c1ccccc1)S(=O)(=O)c1ccccc1)c1ccccc1 | inactive
C/C(=N\NC(=S)Nc1ccc(C)cc1)c1cc2ccccc2o1 | 28 (active)
CCOC(=O)c1sc(=S)n2c1[nH]c(=O)c1ccc(C(=O)OC)cc12 | 59 (active)
c1ccc(-c2cc3c(NCC4COc5ccccc5O4)ncnc3s2)cc1 (stereo not drawn) | inactive
CN(C)c1nc(=Nc2cccc(Cl)c2)ss1 | 12 (active)
O=C(Cn1cncn1)N/N=C/c1c2ccccc2cc2ccccc12 | inactive
CCCc1ccc(OCCNC(=O)c2ccco2)cc1 | inactive
COc1ccc(/C=C2/S/C(=N/N=C3\CC4CCC3(C)C4(C)C)NC2=O)cc1 (stereo not drawn) | 23 (active)
CC(C)NC(=O)C(c1ccc(F)cc1)N(C(=O)CCC(=O)Nc1ccccn1)c1ccccc1F (stereo not drawn) | inactive
CCc1ccc(NC(=O)C(=O)NNC(=O)c2cccs2)cc1 | 54 (active)
Cc1ccn2c(=O)c(C(=O)NCCC3=CCCCC3)c(O)nc2c1 | inactive
CCCCn1c(=S)[nH]c2ncccc2c1=O | 10 (active)
CCOC(=O)c1c(NC(=S)NC)sc2c1CCCC2 | 77 (active)
COc1ccc(C(=O)NNC(=S)NC(=O)c2ccccc2[N+](=O)[O-])cc1 | inactive
COc1cccc(NC(=S)NC(=O)c2c(Cl)c(C)nn2C)c1 | 8 (active)
CCc1[nH]nc(C(=O)N2CCCC(CNS(=O)(=O)c3cccs3)C2)c1C (stereo not drawn) | inactive
CSc1ncccc1C(=O)Nc1ccc(C)cn1 | inactive
C/C(Cl)=C\Cn1c(Nc2cccc(C)c2)nc2c1c(=O)n(C)c(=O)n2C | inactive
O=C(COc1cc2oc(=O)c3c(c2cc1Cl)CCC3)NCCCN1CCOCC1 | inactive
CCN(CC)S(=O)(=O)c1ccc(Cl)c(NC(=O)c2ccncc2)c1 | inactive
COCCNC(=O)CCCN1C(=O)c2ccccc2Sc2ncccc21 | inactive

SMILES | B-score
CN(C)CCCn1c(=O)n(Cc2ccccc2)c(=O)c2c3c(sc21)CCCCC3 | inactive
CCCc1noc2c1/C(=N\O)CCC2 | inactive
Cc1cccc(C(=O)NC(=S)N(C)C2CCCCC2)c1 | 16 (active)
COc1ccc(C(=O)C2CCCN(C(=O)c3cnsn3)C2)c(C)c1 (stereo not drawn) | inactive
S=C(NCC1COc2ccccc2O1)Nc1ccc(Br)cc1 (stereo not drawn) | inactive
CCOC(=O)c1ccc(Nc2cc3ccccc3c(=O)[nH]2)cc1 | inactive
Cc1cc(=O)oc2c(C)c(OCC(=O)NCCN3CCOCC3)ccc12 | inactive
O=C(Nc1ccc2ccccc2c1)/C(=C/c1cccc(Br)c1)NC(=O)c1ccco1 | inactive
CCc1cc2c(=O)c(-c3ccon3)c(N)oc2cc1OC | inactive
O=C(Oc1c(-c2ccco2)oc2ccccc2c1=O)c1cccnc1 | 15 (active)
COc1cc(Br)cc(/C=N/c2ncn[nH]2)c1O | 12 (active)
CN1CCN(S(=O)(=O)c2ccc(NC(=S)NC(=O)C3CC3)cc2)CC1 | inactive
COc1ccccc1OCc1nc2ccccc2s1 | inactive
COc1ccc(C(=O)NC(=S)NC2CCCCC2)cc1 | inactive
COC(=O)C1=C(C(=O)OC)[C@@H]2N(C)c3ccccc3[C@@]23C[C@@H](C(=O)OC)N(C(=O)c2ccco2)C3=N1 | inactive
O=c1c2ccccc2[nH]c(=S)n1CCN1CCC(=C(c2ccc(F)cc2)c2ccc(F)cc2)CC1 | inactive
O=c1[nH]cnc2c1c(-c1ccccc1)cn2-c1ccc(F)cc1 | inactive
Cc1sc2ncnc(N3CCC(C(=O)Nc4nc5ccc(Cl)cc5s4)CC3)c2c1C | inactive
CCC1(C)Cc2c(sc3[nH]c(=S)n(Cc4ccccc4)c(=O)c23)CO1 (stereo not drawn) | 57 (active)
CC1(C)C2CC[C@]3(C)C(CC=C4[C@@H]5C[C@@](C)(CO)CC[C@]5(C(=O)O)CC[C@]43C)[C@@]2(C)CC[C@@H]1O (stereo partly drawn) | inactive
O=C(COC(=O)c1ccccc1Br)Nc1nnc(-c2ccccc2)o1 | inactive
Cc1[nH][nH]c(=O)c1C(c1ccc(-c2ccc(Cl)cc2)o1)c1c(C)[nH][nH]c1=O | 25 (active)

SMILES | B-score
CC(=O)N(CCCN(C)C)c1nc2ccc(C)cc2s1 | inactive
O=c1c2cc(Br)ccc2nc(-c2cccc(Cl)c2)n1O | 89 (active)
Cc1ccc(C(=O)CN2C(=O)NC3(CCc4ccccc43)C2=O)c(C)c1 (stereo not drawn) | inactive
COC(=O)Cn1c2ccc(C)cc2c2nc(C)sc21 | inactive
Cc1ccc(S(=O)(=O)Nc2ccc3ncccc3c2)cc1 | inactive
Cc1cccc(OCC(=O)NC(=S)Nc2ccccc2N2CCOCC2)c1 | inactive
COc1ccc(N(CC(=O)NCc2ccc(F)cc2)C(=O)CCC(=O)Nc2nccs2)cc1 | inactive
COCC(=O)N1CCc2ccc(NC(=O)c3ccccc3Cl)cc2C1 | inactive
O=C1NC(c2ccccc2)CCC1(Cl)Cl (stereo not drawn) | inactive
Cc1ccc(N(CC(=O)NC2CCCCC2)C(=O)CCCC(=O)Nc2ccccn2)c(C)c1 | inactive
NC(=O)c1c(Nc2nc3c(F)cccc3s2)sc2c1CCCC2 | inactive
Cc1ccc(NC(=O)c2cc3ccccc3o2)cc1 | inactive
O=C(CSc1nncn1-c1cccnc1)N1CCOCC1 | inactive
FC(F)(F)c1ccc(CN2C[C@@H]3C(c4ccccc4)C4(c5ccccc5)CC3(C4)[C@H]2c2ccccc2)cc1 (stereo partly drawn) | inactive
COc1cccc2sc(N(CCCN(C)C)C(=O)C(c3ccccc3)c3ccccc3)nc12 | inactive
CCC1(C)Cc2c(sc3nc(SC)[nH]c(=O)c23)CO1 (stereo not drawn) | inactive
COCCNC(=O)CN1C(=O)CSc2ncccc21 | inactive
Cn1nnnc1-c1cc(Cl)cc(Cl)c1 | inactive
Cc1cccn2cc(-c3cccc(S(=O)(=O)N4CCCCC4)c3)nc12 | inactive
CCN(CC)CCn1c(=S)[nH]c2ncccc2c1=O | inactive
